Data: ChEMBL document CHEMBL2034972, “Synthesis, biological evaluation, and structure-activity relationships of N-benzoyl-2-hydroxybenzamides as agents active against P. falciparum (K1 strain), Trypanosomes, and Leishmania” (J Med Chem, 2012)
Values after ≈ are worked out from the molar mass of the structure shown.

Experiments:
[1] = Selectivity index, ratio of IC50 for rat L6 cells to IC50 for chloroquine and pyrimethamine-resistant Plasmodium falciparum K1; assay type: toxicity, cell-based; details: read-out: Ratio IC50
Summary of the method: (§1)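 Selectivity index is calculated as the L6 myoblast IC50 divided by the IC50 against the respective parasite. Both IC50s are in µg/mL and are means of two independent determinations.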

[2] = Selectivity index, ratio of IC50 for rat L6 cells to IC50 for axenic amastigote stage of Leishmania donovani MHOM/ET/67/L82; assay type: toxicity, cell-based; details: read-out: Ratio IC50; summary of the method: as §1
[3] = tested on: L6; assay: Cytotoxicity against rat L6 cells after 72 hrs by alamar blue assay; assay type: cell-based; details: L6, 72 h
Summary of the method: (§2)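 In vitro screens of parasites and host cells: T. b. rhodesiense STIB900 trypomastigotes, T. cruzi Tulahuen C4 intracellular amastigotes, L. donovani MHOM-ET-67/L82 axenic amastigotes, P. falciparum K1 erythrocytic stage, and L6 rat skeletal myoblasts […] for toxicity. […] Values are means of two independent determinations.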

[4] = Selectivity index, ratio of IC50 for rat L6 cells to IC50 for trypomastigotes of Trypanosoma brucei rhodesiense STIB 900; assay type: toxicity, cell-based; details: read-out: Ratio IC50; summary of the method: as §1
[5] = tested on: Plasmodium falciparum; assay: Antimalarial activity against chloroquine and pyrimethamine-resistant Plasmodium falciparum […] assessed as [3H]-hypoxanthine incorporation after 48 hrs by liquid scintillation counting; assay type: functional, organism-based; summary of the method: as §2
[6] = tested on: Trypanosoma cruzi; assay: Antitrypanosomal activity against intracellular amastigote stage of Trypanosoma cruzi Tulahuen C2C4 infected in rat L6 cells after 96 hrs by spectrophotometric analysis; assay type: functional, organism-based; details: Tulahuen C2C4, L6, 96 h
Summary of the method: (§3)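 In vitro screens of parasites and host cells: T. b. rhodesiense STIB900 trypomastigotes, T. cruzi Tulahuen C4 intracellular amastigotes, L. donovani MHOM-ET-67/L82 axenic amastigotes, P. falciparum K1 erythrocytic stage, and L6 rat skeletal myoblasts […] for toxicity. Values are means of two independent determinations.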

[7] = Selectivity index, ratio of IC50 for rat L6 cells to IC50 for intracellular amastigote stage of Trypanosoma cruzi Tulahuen C2C4; assay type: toxicity, cell-based; details: read-out: Ratio IC50; summary of the method: as §1
[8] = tested on: Leishmania donovani; assay: Antileishmanial activity against axenic amastigote stage of Leishmania donovani […] after 72 hrs by alamar blue assay; assay type: functional, organism-based; details: MHOM/ET/67/L82, L6, 72 h; summary of the method: as §3
[9] = tested on: Trypanosoma brucei rhodesiense; assay: Antitrypanosomal activity against trypomastigotes of Trypanosoma brucei rhodesiense […] after 72 hrs by alamar blue assay; assay type: functional, organism-based; details: STIB 900, L6, 72 h; summary of the method: as §2
[10] = biological target: Voltage-gated inwardly rectifying potassium channel KCNH2 (Homo sapiens, UniProt Q12809); assay: Inhibition of human Erg at 300 uM
[11] = Aqueous solubility of the compound in phosphate based buffer at pH 4; assay type: physicochemical
[12] = biological target: CYP2D6 (Homo sapiens, UniProt P10635); assay: Inhibition of CYP2D6 at 10 uM; assay type: ADME
[13] = Metabolic stability of the compound in human liver microsomes assessed as compound remaining after 60 mins; assay type: ADME, Microsome; details: read-out: Stability
[14] = biological target: CYP2C9 (Homo sapiens, UniProt P11712); assay: Inhibition of CYP2C9 at 10 uM; assay type: ADME
[15] = Metabolic stability of the compound in human liver microsomes assessed as compound remaining after 60 mins in presence of NADPH; assay type: ADME, Microsome; details: read-out: Stability
[16] = biological target: CYP3A4 (Homo sapiens, UniProt P08684); assay: Inhibition of CYP3A4 at 10 uM; assay type: ADME
[17] = Aqueous solubility of the compound in phosphate based buffer at pH 7.4; assay type: physicochemical
[18] = Plasma protein binding in human; assay type: ADME, cell-free; details: read-out: PPB (converted)
[19] = Intrinsic clearance in human liver microsomes assessed per mg of protein; assay type: ADME, Microsome; details: read-out: CLH

Chain of Voltage-gated inwardly rectifying potassium channel KCNH2 (Q12809 whole entry): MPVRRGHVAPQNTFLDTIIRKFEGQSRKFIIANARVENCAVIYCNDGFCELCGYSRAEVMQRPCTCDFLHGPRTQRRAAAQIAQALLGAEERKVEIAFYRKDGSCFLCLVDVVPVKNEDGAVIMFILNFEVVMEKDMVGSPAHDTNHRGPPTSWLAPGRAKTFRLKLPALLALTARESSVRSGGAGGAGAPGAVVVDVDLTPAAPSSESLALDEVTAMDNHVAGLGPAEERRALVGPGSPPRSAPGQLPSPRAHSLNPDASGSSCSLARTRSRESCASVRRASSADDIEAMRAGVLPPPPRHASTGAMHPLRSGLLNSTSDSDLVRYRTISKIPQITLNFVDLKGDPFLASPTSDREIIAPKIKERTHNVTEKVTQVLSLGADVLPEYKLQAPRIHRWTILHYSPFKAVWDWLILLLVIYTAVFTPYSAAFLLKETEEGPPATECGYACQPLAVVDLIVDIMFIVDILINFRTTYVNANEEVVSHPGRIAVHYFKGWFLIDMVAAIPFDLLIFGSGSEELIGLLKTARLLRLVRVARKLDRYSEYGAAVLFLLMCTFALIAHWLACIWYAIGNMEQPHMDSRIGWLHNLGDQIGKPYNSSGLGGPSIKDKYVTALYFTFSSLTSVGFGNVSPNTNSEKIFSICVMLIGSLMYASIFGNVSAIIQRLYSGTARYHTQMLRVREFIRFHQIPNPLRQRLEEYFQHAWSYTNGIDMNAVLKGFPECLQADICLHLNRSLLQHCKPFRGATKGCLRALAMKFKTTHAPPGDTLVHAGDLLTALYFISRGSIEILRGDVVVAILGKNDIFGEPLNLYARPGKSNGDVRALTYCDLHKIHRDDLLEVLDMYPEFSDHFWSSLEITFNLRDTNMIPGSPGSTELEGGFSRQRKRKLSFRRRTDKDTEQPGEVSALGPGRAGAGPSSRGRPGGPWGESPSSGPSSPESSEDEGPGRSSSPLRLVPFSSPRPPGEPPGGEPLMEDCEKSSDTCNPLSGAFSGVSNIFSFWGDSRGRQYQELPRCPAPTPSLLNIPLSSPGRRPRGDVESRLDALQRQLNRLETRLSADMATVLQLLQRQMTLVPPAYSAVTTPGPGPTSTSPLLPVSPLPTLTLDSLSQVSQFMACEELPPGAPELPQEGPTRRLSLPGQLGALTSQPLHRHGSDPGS
Chain of CYP2D6 (P10635 whole entry): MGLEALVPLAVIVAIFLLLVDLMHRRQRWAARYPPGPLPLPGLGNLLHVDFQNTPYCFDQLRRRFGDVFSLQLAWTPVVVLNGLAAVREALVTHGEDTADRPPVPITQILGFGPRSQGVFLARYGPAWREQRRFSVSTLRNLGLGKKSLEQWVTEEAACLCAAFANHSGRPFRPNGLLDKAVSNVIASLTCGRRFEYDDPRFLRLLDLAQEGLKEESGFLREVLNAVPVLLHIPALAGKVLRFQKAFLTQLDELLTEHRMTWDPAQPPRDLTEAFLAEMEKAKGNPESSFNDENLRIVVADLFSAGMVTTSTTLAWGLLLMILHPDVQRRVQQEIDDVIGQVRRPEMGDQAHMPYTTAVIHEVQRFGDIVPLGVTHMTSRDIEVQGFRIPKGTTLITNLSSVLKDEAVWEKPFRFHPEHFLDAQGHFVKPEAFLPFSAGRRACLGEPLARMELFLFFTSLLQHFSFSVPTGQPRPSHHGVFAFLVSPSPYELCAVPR
Chain of CYP2C9 (P11712 whole entry): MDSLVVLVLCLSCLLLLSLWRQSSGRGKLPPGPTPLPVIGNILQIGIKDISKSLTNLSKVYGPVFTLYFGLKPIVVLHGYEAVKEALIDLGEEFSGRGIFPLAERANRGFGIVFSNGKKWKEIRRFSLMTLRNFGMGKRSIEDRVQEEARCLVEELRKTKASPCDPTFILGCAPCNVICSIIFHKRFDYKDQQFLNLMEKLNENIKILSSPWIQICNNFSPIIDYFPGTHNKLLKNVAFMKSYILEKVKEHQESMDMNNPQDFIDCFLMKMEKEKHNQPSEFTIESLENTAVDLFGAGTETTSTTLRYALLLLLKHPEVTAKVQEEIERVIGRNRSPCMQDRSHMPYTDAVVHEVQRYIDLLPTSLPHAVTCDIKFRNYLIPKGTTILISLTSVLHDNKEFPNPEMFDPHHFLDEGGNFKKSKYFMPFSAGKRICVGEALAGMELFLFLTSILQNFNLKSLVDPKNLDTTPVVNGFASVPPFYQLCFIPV
Chain of CYP3A4 (P08684 whole entry): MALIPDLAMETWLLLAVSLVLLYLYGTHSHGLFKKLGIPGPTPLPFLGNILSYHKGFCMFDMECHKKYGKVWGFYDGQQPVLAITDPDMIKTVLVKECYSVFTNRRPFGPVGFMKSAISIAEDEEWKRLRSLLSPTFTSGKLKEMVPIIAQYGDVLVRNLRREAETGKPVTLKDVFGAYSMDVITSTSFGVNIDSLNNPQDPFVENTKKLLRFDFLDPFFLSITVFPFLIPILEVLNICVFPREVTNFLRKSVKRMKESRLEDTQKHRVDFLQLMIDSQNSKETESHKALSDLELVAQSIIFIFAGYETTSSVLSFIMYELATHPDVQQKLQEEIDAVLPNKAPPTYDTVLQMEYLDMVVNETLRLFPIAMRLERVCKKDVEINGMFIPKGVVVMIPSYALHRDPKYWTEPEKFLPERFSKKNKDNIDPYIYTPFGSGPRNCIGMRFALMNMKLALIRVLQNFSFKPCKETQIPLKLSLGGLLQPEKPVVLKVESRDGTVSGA

For `CCc1ccc(C(=O)N(C)C(=O)c2ccccc2O)cc1`, which selectivity ratio [1] is on record?
Its selectivity ratio is 0.33.

What about the selectivity ratio [2] of the same compound?
Its selectivity ratio is 1.

And the IC50 [3]?
Its IC50 is 9.4 µg/mL (≈ 33.2 µM).

And the selectivity ratio [4]?
The selectivity ratio was under 0.094.

What about the IC50 [5] of the same compound?
The IC50 was 28 µg/mL (≈ 98.8 µM).

What about the IC50 [6] of the same compound?
Its IC50 is 29 µg/mL (≈ 102 µM).

And the selectivity ratio [7]?
The selectivity ratio was 0.33.

What about the IC50 [8] of the same compound?
The IC50 was 9.1 µg/mL (≈ 32.1 µM).

What about the IC50 [9] of the same compound?
Its IC50 is over 100 µg/mL.

For `CCc1ccc(C(=O)NNC(=O)c2ccccc2O)cc1`, which selectivity ratio [1] is on record?
The selectivity ratio was 0.18.

What about the selectivity ratio [2] of the same compound?
The selectivity ratio was 0.77.

What about the IC50 [3] of the same compound?
The IC50 was 4.8 µg/mL (≈ 16.9 µM).

What about the selectivity ratio [4] of the same compound?
The selectivity ratio was 0.28.

And the IC50 [5]?
The IC50 was 27 µg/mL (≈ 95 µM).

What about the IC50 [6] of the same compound?
The IC50 was 2.2 µg/mL (≈ 7.74 µM).

What about the selectivity ratio [7] of the same compound?
The selectivity ratio was 2.2.

And the IC50 [8]?
Its IC50 is 6.2 µg/mL (≈ 21.8 µM).

What about the IC50 [9] of the same compound?
The IC50 was 17 µg/mL (≈ 59.8 µM).

Which selectivity ratio [1] does the source give for `CCc1ccc(C(=O)NC(=S)c2ccccc2O)cc1` here?
Its selectivity ratio is 4.1.

What about the selectivity ratio [2] of the same compound?
Its selectivity ratio is 3.3.

And the IC50 [3]?
The IC50 was 17 µg/mL (≈ 59.6 µM).

What about the selectivity ratio [4] of the same compound?
Its selectivity ratio is 0.28.

And the IC50 [5]?
The IC50 was 4.2 µg/mL (≈ 14.7 µM).

What about the IC50 [6] of the same compound?
Its IC50 is 10 µg/mL (≈ 35 µM).

What about the selectivity ratio [7] of the same compound?
The selectivity ratio was 1.7.

And the IC50 [8]?
Its IC50 is 5.3 µg/mL (≈ 18.6 µM).

And the IC50 [9]?
The IC50 was 61 µg/mL (≈ 214 µM).

For `CCc1ccc(NC(=O)NC(=O)c2ccccc2O)cc1`, which selectivity ratio [1] is on record?
The selectivity ratio was 2.8.

What about the selectivity ratio [2] of the same compound?
Its selectivity ratio is 0.7.

What about the IC50 [3] of the same compound?
The IC50 was 70 µg/mL (≈ 246 µM).

What about the selectivity ratio [4] of the same compound?
Its selectivity ratio is 2.

And the IC50 [5]?
Its IC50 is 26 µg/mL (≈ 91.4 µM).

And the IC50 [6]?
The IC50 was 74 µg/mL (≈ 260 µM).

And the selectivity ratio [7]?
The selectivity ratio was 0.95.

And the IC50 [8]?
The IC50 was 100 µg/mL (≈ 352 µM).

What about the IC50 [9] of the same compound?
Its IC50 is 36 µg/mL (≈ 127 µM).

With `CCc1ccc(NC(=O)Nc2ccccc2O)cc1` as the compound, how does the selectivity ratio [1] read?
The selectivity ratio was 4.6.

And the selectivity ratio [2]?
The selectivity ratio was 2.6.

What about the IC50 [3] of the same compound?
Its IC50 is 9.6 µg/mL (≈ 37.5 µM).

And the selectivity ratio [4]?
Its selectivity ratio is 0.54.

What about the IC50 [5] of the same compound?
Its IC50 is 2.1 µg/mL (≈ 8.19 µM).

And the IC50 [6]?
Its IC50 is 7 µg/mL (≈ 27.3 µM).

What about the selectivity ratio [7] of the same compound?
The selectivity ratio was 1.4.

And the IC50 [8]?
Its IC50 is 3.7 µg/mL (≈ 14.4 µM).

And the IC50 [9]?
The IC50 was 18 µg/mL (≈ 70.2 µM).

What does the source list for `CCc1ccc(C(=O)n2c(=O)oc3ccccc3c2=O)cc1`?
selectivity ratio [1]: 3.7; selectivity ratio [2]: 13; IC50 [3]: 26 µg/mL (≈ 88 µM); selectivity ratio [4]: 0.31; IC50 [5]: 6.9 µg/mL (≈ 23.4 µM); IC50 [6]: 8.8 µg/mL (≈ 29.8 µM); selectivity ratio [7]: 3; IC50 [8]: 1.9 µg/mL (≈ 6.43 µM); IC50 [9]: 83 µg/mL (≈ 281 µM)

What does the source list for `CCc1ccc(C(=O)Nc2cn(C(C)=O)c3ccccc23)cc1`?
selectivity ratio [1]: 1; selectivity ratio [2]: < 0.46; IC50 [3]: 23 µg/mL (≈ 75.1 µM); selectivity ratio [4]: < 0.46; IC50 [5]: 23 µg/mL (≈ 75.1 µM); IC50 [6]: 28 µg/mL (≈ 91.4 µM); selectivity ratio [7]: < 0.81; IC50 [8]: > 50 µg/mL; IC50 [9]: > 50 µg/mL

For `CCc1ccc(NC(=O)CC(=O)Nc2ccccc2O)cc1`, which selectivity ratio [1] is on record?
The selectivity ratio was 1.3.

And the selectivity ratio [2]?
Its selectivity ratio is 1.2.

What about the IC50 [3] of the same compound?
Its IC50 is 16 µg/mL (≈ 53.6 µM).

What about the selectivity ratio [4] of the same compound?
The selectivity ratio was 0.44.

And the IC50 [5]?
Its IC50 is 12 µg/mL (≈ 40.2 µM).

And the IC50 [6]?
The IC50 was 20 µg/mL (≈ 67 µM).

And the selectivity ratio [7]?
Its selectivity ratio is 0.76.

What about the IC50 [8] of the same compound?
The IC50 was 13 µg/mL (≈ 43.6 µM).

And the IC50 [9]?
The IC50 was 35 µg/mL (≈ 117 µM).

For `CCc1ccc(C(=O)NC(=O)c2ccccc2O)cc1`, which “inhibition (INH)” value [10] is on record?
Its value is “Not Active”.

What about the solubility [11] of the same compound?
The solubility was 2.76 µM (≈ 0.743 µg/mL).

What about the IC50 [3] of the same compound?
The IC50 was 70 µg/mL (≈ 260 µM).

And the inhibition at 10 µM [12]?
Its inhibition at 10 µM is 71%.

What about the remaining at 1 h [13] of the same compound?
Its remaining at 1 h is 53%.

What about the IC50 [5] of the same compound?
The IC50 was 5.6 µg/mL (≈ 20.8 µM).

What about the inhibition at 10 µM [14] of the same compound?
Its inhibition at 10 µM is 71%.

What about the remaining at 1 h [15] of the same compound?
Its remaining at 1 h is 0.5%.

And the inhibition at 10 µM [16]?
Its inhibition at 10 µM is 71%.

And the solubility [17]?
Its solubility is 50.8 µM (≈ 13.7 µg/mL).

What about the IC50 [6] of the same compound?
Its IC50 is 4.8 µg/mL (≈ 17.8 µM).

What about the IC50 [8] of the same compound?
The IC50 was 7.4 µg/mL (≈ 27.5 µM).

What about the IC50 [9] of the same compound?
The IC50 was 81 µg/mL (≈ 301 µM).

And the fraction unbound [18]?
Its fraction unbound is 0.001.

And the microsomal CLint [19]?
Its microsomal CLint is 282 µL/min/mg.

For `OC(Cn1cncn1)(Cn1cncn1)c1ccc(F)cc1F` [FLUCONAZOLE], which fraction unbound [18] is on record?
The fraction unbound was 0.763.
